Experimental data: ChEMBL document CHEMBL5131398, “Novel nucleocapsid protein-targeting phenanthridine inhibitors of SARS-CoV-2” (Eur J Med Chem, 2022)

Experiments:
SARS-CoV-2 [1] = test: Antiviral activity against Severe acute respiratory syndrome coronavirus 2 infected in African green monkey Vero E6 cells assessed as inhibition of viral cytopathic effect at 8 uM incubated for 72 hrs by CCK8 assay relative to control; format: functional; set-up: scale not given: the % may be the effect or the level left
SARS-CoV-2 [2] = test: Antiviral activity against Severe acute respiratory syndrome coronavirus 2 infected in African green monkey Vero E6 cells assessed as inhibition of viral cytopathic effect at 0.32 uM incubated for 72 hrs by CCK8 assay relative to control; format: functional; set-up: scale not given: the % may be the effect or the level left
SARS-CoV-2 [3] = test: Antiviral activity against Severe acute respiratory syndrome coronavirus 2 infected in African green monkey Vero E6 cells assessed as inhibition of viral cytopathic effect at 0.064 uM incubated for 72 hrs by CCK8 assay relative to control; format: functional; set-up: scale not given: the % may be the effect or the level left
SARS-CoV-2 [4] = test: Antiviral activity against Severe acute respiratory syndrome coronavirus 2 infected in African green monkey Vero E6 cells assessed as inhibition of viral cytopathic effect at 40 uM incubated for 72 hrs by CCK8 assay relative to control; format: functional; set-up: scale not given: the % may be the effect or the level left
SARS-CoV-2 [5] = test: Antiviral activity against Severe acute respiratory syndrome coronavirus 2 infected in African green monkey Vero E6 cells assessed as inhibition of viral cytopathic effect at 1.6 uM incubated for 72 hrs by CCK8 assay relative to control; format: functional; set-up: scale not given: the % may be the effect or the level left
Vero C1008 = test: Cytotoxicity against African green monkey Vero E6 cells assessed as reduction in cell viability incubated for 72 hrs by CCK8 assay; format: toxicity, cell-based; settings: chlorocebus sabaeus, vero c1008, 72 h
Procedure, shortened: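 Vero E6 cells were seeded and grown overnight, then exposed to a range of compound concentrations for 72 h. Viability was read by CCK8. Triplicate.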

SARS-CoV-2 [6] = test: Antiviral activity against Severe acute respiratory syndrome coronavirus 2 infected in African green monkey Vero E6 cells assessed as inhibition of viral cytopathic effect at 200 uM incubated for 72 hrs by CCK8 assay relative to control; format: functional; set-up: scale not given: the % may be the effect or the level left
SARS-CoV-2 [7] = test: Antiviral activity against Severe acute respiratory syndrome coronavirus 2 infected in African green monkey Vero E6 cells assessed as reduction in viral RNA copies at 100 uM incubated for 48 hrs by RT-qPCR analysis relative to control; format: functional; set-up: scale not given: the % may be the effect or the level left
SARS-CoV-2 [8] = test: Antiviral activity against Severe acute respiratory syndrome coronavirus 2 infected in African green monkey Vero E6 cells assessed as reduction in viral RNA copies at 3.125 uM incubated for 48 hrs by RT-qPCR analysis relative to control; format: functional; set-up: scale not given: the % may be the effect or the level left
SARS-CoV-2 [9] = test: Antiviral activity against Severe acute respiratory syndrome coronavirus 2 infected in African green monkey Vero E6 cells assessed as inhibition of viral cytopathic effect incubated for 72 hrs by CCK8 assay; format: functional, organism-based; settings: Severe acute respiratory syndrome coronavirus 2, Vero C1008, 72 h
SARS-CoV-2 [10] = test: Antiviral activity against Severe acute respiratory syndrome coronavirus 2 infected in African green monkey Vero E6 cells assessed as reduction in viralN-terminal 6-histidine tagged RNA copies at 12.5 uM incubated for 48 hrs by RT-qPCR analysis relative to control; format: functional; set-up: scale not given: the % may be the effect or the level left
SARS-CoV-2 [11] = test: Antiviral activity against Severe acute respiratory syndrome coronavirus 2 infected in African green monkey Vero E6 cells assessed as reduction in viral RNA copies at 50 uM incubated for 48 hrs by RT-qPCR analysis relative to control; format: functional; set-up: scale not given: the % may be the effect or the level left
SARS-CoV-2 [12] = test: Antiviral activity against Severe acute respiratory syndrome coronavirus 2 infected in African green monkey Vero E6 cells assessed as reduction in viral RNA copies at 6.25 uM incubated for 48 hrs by RT-qPCR analysis relative to control; format: functional; set-up: scale not given: the % may be the effect or the level left

SMILES	Activity (SARS-CoV-2 [1]) [%]	Activity (SARS-CoV-2 [2]) [%]	Activity (SARS-CoV-2 [3]) [%]	Activity (SARS-CoV-2 [4]) [%]	Activity (SARS-CoV-2 [5]) [%]	CC50 (Vero C1008) [µM]	Activity (SARS-CoV-2 [6]) [%]	Activity (SARS-CoV-2 [7]) [%]	Activity (SARS-CoV-2 [8]) [%]	EC50 (SARS-CoV-2 [9]) [nM]	Activity (SARS-CoV-2 [10]) [%]	Activity (SARS-CoV-2 [11]) [%]	Activity (SARS-CoV-2 [12]) [%]
CCC(CC)COC(=O)[C@H](C)N[P@](=O)(OC[C@H]1O[C@@](C#N)(c2ccc3c(N)ncnn23)[C@H](O)[C@@H]1O)Oc1ccccc1	103.72	22.283	16.557	97.265	56.674	> 200	81.893	–	–	–	–	–	–
CCN1Cc2cc(OC)c(OC)cc2-c2cccc(N)c21	73.32	44.04	42.07	87.56	69.61	> 200	97.85	72.33	45.99	3690	61.27	76.41	53.79
CCN1Cc2cc(OC)c(OC)cc2-c2cccc(NC(=O)C(F)(F)F)c21	82.36	66.95	49.07	87.41	84.14	> 200	99.6	97.83	56.23	2180	68.79	68.9	54.85
